Test results as given in ChEMBL document CHEMBL1148911, “Ardisinones A-E, novel diarylundecanones from Ardisia arborescens” (J Nat Prod, 2004).
Calls of active or inactive are those of the source.

Key:
Type in all cases: functional, organism-based
Escherichia coli = assay: Antibacterial activity against Escherichia coli after 24 hrs by disk diffusion assay
In short: (§1)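 Agar disk diffusion. Each organism was grown on agar medium, and plates were inoculated by spreading a spore or cell suspension evenly over the agar surface to give confluent growth. Compound-loaded disks were applied, and the zone of inhibition around each disk was measured at 24 and 48 h.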

Staphylococcus aureus = assay: Antibacterial activity against Staphylococcus aureus after 24 hrs by disk diffusion assay; in short: as §1
Bacillus subtilis = assay: Antibacterial activity against Bacillus subtilis after 24 hrs by disk diffusion assay; in short: as §1
[1] = system: Mycolicibacterium smegmatis; assay: Antibacterial activity against Mycobacterium smegmatis after 24 hrs by disk diffusion assay; in short: as §1
Candida albicans = assay: Antibacterial activity against Candida albicans after 48 hrs by disk diffusion assay; in short: as §1
Aspergillus niger = assay: Antibacterial activity against Aspergillus niger after 48 hrs by disk diffusion assay; in short: as §1

Measured: Activity

COc1cc(O)c(C(=O)CCCCCCCCCCc2c(O)cccc2O)c(O)c1
inactive: Escherichia coli | Staphylococcus aureus | Bacillus subtilis | [1] | Candida albicans | Aspergillus niger

COc1cc(O)c(C(=O)CCCCCCCCCCc2c(O)cccc2OC(C)=O)c(O)c1
inactive: Escherichia coli | Staphylococcus aureus | Bacillus subtilis | [1] | Candida albicans | Aspergillus niger
